S100A4 MyoIIA = inhibitors of S100A4-myosin IIA peptide binding, primary screen, biochemical, fluorescence polarization, TAMRA-MyoIIA peptide | AID 652163, 2013 | Protein S100-A4 (Homo sapiens), P26447 | 360,000 tested, 0.14% active | inhibition, % at 10.7 µM;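 active = mean inhibition of at least 70% across replicates, with every replicate also reaching that level; inconclusive = mean inhibition reaches 70% but some replicates fall short; inactive = mean inhibition below 70%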
Target sequence (P26447 whole entry, looked up): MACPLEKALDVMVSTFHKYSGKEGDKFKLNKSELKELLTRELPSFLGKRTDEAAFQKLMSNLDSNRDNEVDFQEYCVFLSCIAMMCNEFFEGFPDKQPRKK
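assay system = human S100A4 monomer with TAMRA-labelled myosin IIA peptide | also added = labelled myosin peptide probe, 5 nM | incubation = 5 min between mix addition and reading | control set = DMSO and TFP controls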
Rtt109 Vps75 = inhibitors of C. albicans Rtt109/Vps75 HAT, primary screen, biochemical, ThioGlo CoA-SH fluorescence, plate reader; inhibition, % at 34.9 µM; 330,000 tested, 0.16% active; Histone acetyltransferase RTT109 (Candida albicans (strain SC5314 / ATCC MYA-2876)), …; purified Rtt109/Vps75, 4 h;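 active = inhibition of at least 50% in every replicate; inconclusive = best replicate reaches 50% inhibition but some replicates fall short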
Target sequence (Q5AAJ8 whole entry, looked up): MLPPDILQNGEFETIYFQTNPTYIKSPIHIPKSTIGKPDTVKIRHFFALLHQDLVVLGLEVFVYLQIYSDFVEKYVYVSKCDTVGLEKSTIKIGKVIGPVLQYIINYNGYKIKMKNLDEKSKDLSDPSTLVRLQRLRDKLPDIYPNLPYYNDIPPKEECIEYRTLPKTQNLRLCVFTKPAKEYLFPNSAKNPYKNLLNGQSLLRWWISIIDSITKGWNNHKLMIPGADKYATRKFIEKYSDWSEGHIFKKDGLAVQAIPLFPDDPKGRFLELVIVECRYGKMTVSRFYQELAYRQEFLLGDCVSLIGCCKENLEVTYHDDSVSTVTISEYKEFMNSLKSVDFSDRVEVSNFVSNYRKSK
ERAP1 inh = human ERAP1 aminopeptidase inhibitors, primary screen, biochemical, single point, plate reader; 340,000 tested, 0.15% active; Endoplasmic reticulum aminopeptidase 1 (Homo sapiens), Q9NZ08; inhibition, % at 10.7 µM; recombinant ERAP1, Leu-AMC fluorescence, 60 min;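 active = mean replicate inhibition of at least 30%, or all replicates individually reaching that 30% level; inactive = mean below 30% and not every replicate reaching it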;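 also: 0% = neutral control wells and 100% = L-leucinethiol positive control wells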
C2C12 statin = suppressors of statin myotoxicity in C2C12 myotubes, primary screen, cell-based, single point, plate reader. C2C12 myotubes + simvastatin, ATP luminescence, 48 h; scaled: DMSO 0, geranylgeraniol control 100. rescue of ATP level, % at 7.49 µM. 330,000 tested, 0.78% active;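 active = mean ATP rescue above about 67%, or every replicate alone reaching that limit, limit read from the data, passing the limit was not always enough; inconclusive = no clear call, values can overlap the other calls; inactive = mean under the limit and some replicate under it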;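 also: myotubes were challenged with 10 µM simvastatin during compound exposure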
PGC1a acetyl inh = inhibitors of PGC1a acetylation signal, primary screen, cell-based, U2OS, AlphaScreen, inhibitor mode; AlphaScreen anti-acetyl-lysine; with virally co-expressed GCN5 acetyltransferase; inhibition, % at 15.6 µM; 350,000 tested, 0.17% active; AID 651687, 2012;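 active = every replicate shows inhibition of at least 40%; inconclusive = mean inhibition at least 40% but some replicate below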;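 also: 0% = neutral control wells and 100% = positive control wells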
An asterisk follows results filed as active; ? = inconclusive; . = no result given. Shown are actives, neighbours in structure and some others; about 0.98% of the full set was active somewhere.

SMILES | S100A4 MyoIIA | Rtt109 Vps75 | ERAP1 inh | C2C12 statin | PGC1a acetyl inh
N#C[C@@H]1[C@@H](c2ccccc2-c2cccc(F)c2)[C@H](CO)N1C(=O)C1CCC1 | 2.1 | . | 2.2 | . | 3.7
O=C(Nc1ccc2nc(-c3cccnc3)[nH]c2c1)C12CC3CC(CC(C3)C1)C2 | . | 5.1 | . | 75.5* | 2.1
C[C@H]1CN([C@@H](C)CO)C(=O)c2cc(-c3cccc(C#N)c3)cnc2O[C@@H]1CN(C)Cc1cccnc1 | 127.6* | . | 2.1 | -13.0 | 5.2
C/C=C/c1ccc(C2[C@H]3CNC[C@@H]2N3S(=O)(=O)c2ccccc2OC)cc1 (stereo partly drawn) | -14.4 | . | -3.1 | . | 1.0
O=c1c2ccccc2ncn1-c1ccc(Cl)cc1Cl | 1.7 | . | 1.6 | . | 14.4
COc1ccc(S(=O)(=O)Nc2ccc3c(c2)C(=O)N([C@H](C)CO)C[C@@H](C)[C@H](CN(C)S(=O)(=O)c2ccc(OC)cc2)OCCCC[C@@H](C)O3)cc1 | . | . | . | . | -19.8
COC(=O)c1scc(C)c1NC(=O)C1CCCCC1 | . | 12.1 | . | 83.1* | -20.7
CC1CCC(C(C)C)C(OCC(O)C[N+]2(C)CCCCC2)C1 (stereo not drawn) | -0.2 | 9.4 | 102.8* | -20.3 | .
Cn1c(CN2CCCC2)nc2cc(NC(=O)COc3ccc(Cl)cc3)ccc21 | 3.5 | . | 15.0 | -4.7 | 52.3*
O=C(CC(F)(F)F)N1C[C@@H]2[C@H](c3ccccc31)[C@@H](CO)N2CC1CCOCC1 | 90.1* | . | 4.4 | -19.3 | 2.5
C=CCNC(=O)C(C#N)c1nc2ccccc2nc1N1CCCCCC1 (stereo not drawn) | . | -35.6 | . | 85.7* | -3.7
CCc1nnc(NC(=O)CSc2nnc(C3CCCCC3)n2-c2cccc(Cl)c2)s1 | . | 59.2* | . | 36.3 | -1.1
COc1ccc(S(=O)(=O)N(C)C[C@@H]2Oc3ccc(NC(=O)CCN4CCOCC4)cc3CC(=O)N([C@H](C)CO)C[C@H]2C)cc1 | 43.2 | . | 2.2 | -1.5 | 2.2
O=C(COc1ccc(Cl)cc1)NCCCn1ccnc1 | . | 2.8 | . | 71.5* | 5.9
CN(C)C(=O)c1cccc(-c2ccc([C@H]3[C@@H](CO)N4CCCCN(CCC(F)(F)F)C[C@@H]34)cc2)c1 | 1.3 | . | -2.6 | . | -0.9
CC(C)NC(=O)Nc1ccc2c(c1)C(=O)N([C@H](C)CO)C[C@H](C)[C@H](CN(C)CC1CCCCC1)O2 | -11.1 | . | -2.5 | -5.9 | .
Cn1nnnc1SCC(=O)c1cccs1 | . | -0.4 | . | -0.8 | -4.7
CCOC(=O)CCS(=O)(=O)c1nc(-c2ccccc2)cc(C(F)(F)F)n1 | . | 24.4 | . | -4.5 | 67.6*
CC1(C)N=C(N)N=C(N)N1c1cc(Cl)ccc1Cl | -1.5 | . | -3.3 | 3.5 | -1.9
C[C@@H]1CN([C@H](C)CO)C(=O)Cc2cc(NC(=O)C3CC3)ccc2O[C@@H]1CN(C)S(C)(=O)=O | 4.4 | . | -1.7 | 3.7 | .
Cc1ccc(NCCN(C)C)c2c(=O)c3cc(O)ccc3sc12 | 1.4 | -3.9 | 63.9* | . | -48.0
C[C@@H]1CN([C@H](C)CO)C(=O)Cc2cc(NC(=O)CCCCCC(=O)Nc3ccccc3N)ccc2O[C@H]1CN(C)Cc1ccc(Cl)c(Cl)c1 | -6.0 | . | -2.2 | . | 2.7
CN1C(=O)C2(c3ccccc31)C1CCCC=C1C(C#N)=C(N)C2(C#N)C#N (stereo not drawn) | . | -25.7 | . | 154.9* | 6.8
O=C(Nc1nc(-c2ccc(Br)cc2)cs1)c1cccnc1 | 1.8 | 3.6 | 0.6 | . | 0.7
CCOC(=O)c1c(C)n(-c2ccc(C)cc2)c2ccc(OCC(O)CNCC3CCCO3)cc12 (stereo not drawn) | . | 64.3* | . | . | -20.8
SMILES | S100A4 MyoIIA | Rtt109 Vps75 | ERAP1 inh | C2C12 statin | PGC1a acetyl inh
C[C@H](O)C#Cc1cnc2c(c1)C(=O)N([C@@H](C)CO)C[C@@H](C)[C@@H](CN(C)C(=O)c1ccccc1F)O2 | -1.0 | . | 3.1 | 4.7 | 7.5
O=C(Nc1ccccc1F)N[C@H]1CC[C@@H](CCNC(=O)C2CCCCC2)O[C@@H]1CO | 16.8 | . | -3.6 | -7.2 | -5.3
CC(C)(CO)CNc1ccn2nccc2n1 | -1.7 | . | -1.4 | -1.1 | 43.4*
Cc1cc(Cl)ccc1OC(C)C(=O)Nc1ccccc1N1CCOCC1 (stereo not drawn) | . | -17.1 | . | 93.9* | -14.7
C[C@H](O)C#Cc1ccc2c(c1)O[C@@H](CN(C)C(=O)c1ccncc1)[C@H](C)CN([C@H](C)CO)S2(=O)=O | . | . | . | 13.6 | 10.8
CO[C@@H]1CN(C)C(=O)c2ccc(NS(C)(=O)=O)cc2OC[C@H](C)N(C)C[C@@H]1C | 29.5 | . | -0.8 | -3.2 | -0.4
Cc1cccn2cc(CNc3ccccc3)nc12 | . | -2.4 | . | 108.6* | -4.5
C=CCn1c(=O)[nH]c(=O)c2c(N)c(C(=O)c3ccc(OC)cc3)sc21 | 3.3 | 4.2 | . | 135.4* | 14.3
O=C(Nc1ccc(F)cc1)N[C@@H]1CC[C@H](CCNS(=O)(=O)c2ccccc2F)O[C@H]1CO | -12.3 | . | -2.5 | -1.3 | -21.9
CNC(=O)C[C@@H]1CC[C@@H]2[C@H](COc3ccc(NC(=O)c4ccc(F)c(F)c4)cc3C(=O)N2C)O1 | -2.5 | . | 1.0 | 2.3 | 1.4
C/C(=N/NS(=O)(=O)c1ccc(Br)cc1)c1ccc(NC(=O)c2ccc(C)o2)cc1 | . | 7.9 | . | 75.5* | 9.6
C[C@@H]1CN([C@@H](C)CO)C(=O)c2cccc(NS(=O)(=O)c3ccccc3)c2O[C@@H]1CN(C)S(C)(=O)=O | 5.5 | . | 1.1 | 20.8 | 10.4
Oc1ccc(Cl)cc1C1=NNC(c2cccs2)C1 (stereo not drawn) | -2.1 | 11.7 | -3.8 | 148.6* | -6.2
CCCNC(=O)N(C)C[C@H]1Oc2cc(-c3ccc(C)cc3)ccc2S(=O)(=O)N([C@@H](C)CO)C[C@H]1C | -4.0 | . | -0.7 | 5.9 | -15.7
COc1ccc2c3c([nH]c2c1)[C@H](CO)N(S(C)(=O)=O)CC31CCN(Cc2ccccc2)CC1 | . | . | . | . | -13.2
c1ccc(CN2C3=NCCCN3c3ccccc32)cc1 | . | -3.2 | . | 78.7* | -9.3
CC(=O)N1CC2(C1)[C@H](c1ccc(-c3cccc(F)c3)cc1)[C@H](CO)N2CC1CC1 | -4.1 | . | -0.3 | . | -0.2
O=C(Cc1ccccn1)N[C@@H]1CC[C@@H](CCNS(=O)(=O)c2cccc(F)c2)O[C@H]1CO | 131.7* | . | -4.2 | -6.4 | -1.7
COc1ccc(-c2cc(=O)oc3cc(OC(C)C(=O)NCCCn4ccnc4)ccc23)cc1 (stereo not drawn) | 4.0 | 10.6 | 5.8 | -1.3 | -14.9
CCN1CCCC1CNS(=O)(=O)c1cccc(C(F)(F)F)c1 (stereo not drawn) | 1.6 | 2.6 | 30.3* | . | -3.3
C[C@@H]1CN([C@H](C)CO)C(=O)c2cc(NC(=O)Cc3cn(C)c4ccccc34)ccc2O[C@H]1CN(C)Cc1ccc(-c2ccccc2)cc1 | -9.3 | . | 2.0 | 68.4* | -9.6
